# Bioassay records (PubChem BioAssay)
# The list is not random: actives were taken first. Their share in the collection is about 1.5%.
# EP2 antag – inhibitors of human EP2 prostaglandin E2 receptor; P43116; inhibition, % at 25 µM; C6 glioma cells expressing human EP2, cAMP TR-FRET; cells stimulated with saturating PGE2; 260,000 tested, 0.52% active;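 active means percent inhibition above 40 after rounding to a whole number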;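 further: rat C6 glioma host cells with rolipram phosphodiesterase inhibitor present; the protocol text gives 20 µM as final concentration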
# Target sequence (P43116 whole entry, looked up): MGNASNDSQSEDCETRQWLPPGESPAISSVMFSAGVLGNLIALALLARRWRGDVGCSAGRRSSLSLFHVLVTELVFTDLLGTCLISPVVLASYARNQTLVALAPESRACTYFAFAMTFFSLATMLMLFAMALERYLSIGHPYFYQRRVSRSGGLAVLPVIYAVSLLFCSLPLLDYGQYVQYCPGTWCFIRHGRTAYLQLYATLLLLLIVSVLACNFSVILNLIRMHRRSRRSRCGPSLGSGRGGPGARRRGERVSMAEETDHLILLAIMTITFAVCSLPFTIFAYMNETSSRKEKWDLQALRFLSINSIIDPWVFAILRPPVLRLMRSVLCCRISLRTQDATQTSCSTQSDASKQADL
# EP2 mod – modulates human prostaglandin E2 receptor EP2 signaling; P43116; EP2-expressing cells, cAMP HTRF FRET, PGE2 co-stimulation; induction, % at 25 µM; 260,000 tested, 0.83% active; AID 940;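 active means compounds whose cAMP rise, as percent of the full-agonist control response, exceeds 60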;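 further: rat C6 glioma line stably carrying human EP2 under a CMV promoter; the protocol text gives 20 µM as final concentration; 100% = response of wells given 1 µM PGE2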
# ABCG2 block – inhibitors of human ABCG2 transporter, ABCB1 counter-screen; AID 1325; IgMXP3 cells, JC-1 efflux, flow cytometry; 190,000 tested, 0.1% active; inhibition, % at 6.6 µM;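 active means inhibition above 80%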;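 further: 0% = DMSO and 100% = nicardipine control wells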
#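 Test system: IgMXP3 (ABCG2) plus far-red-tagged CCRF-Adr (ABCB1) cells / Amount: 3 million cells/mL in well / Reagent: JC-1 transporter substrate / Timing: 10 min compound exposure, 25 °C / Signal: flow cytometry, 530 nm JC-1 signal / Read-out: percent efflux inhibition, scaled nicardipine 100% to DMSO 0% / Benchmarks: nicardipine as high control, DMSO as low control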
# RBBP9 inhibitor – inhibitors of human serine hydrolase RBBP9. 220,000 tested, 0.2% active. inhibition, % at 7.94 µM. recombinant RBBP9, FP-Rh probe fluorescence polarization;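 active means inhibition above the campaign mean of all tested compounds plus 3 SD, cut at about 14% in these data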;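 further: plate controls were DMSO wells with RBBP9 for no effect and wells lacking RBBP9 protein for full effect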
# Target sequence (O75884 whole entry, looked up): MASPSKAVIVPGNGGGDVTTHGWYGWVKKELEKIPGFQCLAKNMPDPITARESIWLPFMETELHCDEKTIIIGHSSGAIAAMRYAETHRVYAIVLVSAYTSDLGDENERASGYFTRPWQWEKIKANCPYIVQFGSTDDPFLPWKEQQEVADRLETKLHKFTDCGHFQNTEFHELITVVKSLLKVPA
#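 Test system – recombinant human RBBP9 · Input – RBBP9 2.5 µM in dispensing solution, pre-mixing · Medium – Tris buffer pH 8.0, NaCl, Pluronic · Schedule – preincubation 30 min plus labeling 45 min at 25 °C · Measured by – fluorescence polarization · Measure – % inhibition · Controls – DMSO and no-protein wells · Replicates – one well per compound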
# ABCB1 block – inhibitors of human ABCB1 transporter, ABCG2 counter-screen; 190,000 tested, 0.067% active; AID 1326; CCRF-Adr cells, JC-1 efflux, flow cytometry; P08183; inhibition, % at 6.6 µM; in the data active means inhibition above about 40%;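 further: 0% = vehicle and 100% = reference inhibitor; higher value means more JC-1 retained so stronger ABCB1 efflux block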
# Active calls of the source: *; · = no result given; ! = not confirmed by another sample.
SMILES,EP2 antag,EP2 mod,ABCG2 block,RBBP9 inhibitor,ABCB1 block
COc1cccc(-c2nc(N3CCC(C)CC3)c3ccccc3n2)c1O,19,56,44,-11,4
COc1ccccc1-n1nnnc1SCC(=O)Nc1ccc(C)cc1C,8,-84,·,·,·
CCOC(=O)c1cc2occc2n1Cc1c(F)cccc1Cl,19,44,0,-4,0
O=C1CNCCCN2CCN(CCCNCC(=O)Nc3ccc(cc3)S(=O)(=O)c3ccc(cc3)NC(=O)CNCCCN3CCN(CCCNCC(=O)Nc4ccc(cc4)S(=O)(=O)c4ccc(cc4)N1)CC3)CC2,42*,7,·,·,·
CCn1nnnc1SCC(=O)c1ccccc1F,3,3,·,·,·
CCOC(=O)CSc1nc(C2CCCCC2)nc2ccccc12,10,66*,·,·,·
COCCN=c1scc(-c2ccco2)n1/N=C/c1ccc(O)c(O)c1O,9,-38,-2,24*,-1
COc1ccccc1C1(O)CCCN(CC(O)c2ccc(Cl)cc2)C1 (configuration not stated),6,-85,·,·,·
Cn1c(=O)c2c(nc(Oc3ccc4c(c3)OCO4)n2Cc2ccc(Br)cc2)n(C)c1=O,3,76*,·,1,·
C[N+](C)(C)[C@@H](C1=CCCC1=O)c1ccccc1,52*,18,·,·,·
O=C(O)c1cc2c(cc1S(=O)(=O)O)[C@@H]1[C@@H]([C@H]3[C@H]2[C@]2(Cl)C(Cl)=C(Cl)[C@@]3(Cl)C2(Cl)Cl)[C@]2(Cl)C(Cl)=C(Cl)[C@@]1(Cl)C2(Cl)Cl,45*,73*,·,·,·
CN(C)S(=O)(=O)Oc1cccc(C(=O)Nc2cccc(Cl)c2)c1,28,-56,13,-12,1
O=C(COc1ccccc1Cl)Nc1ccc2c(c1)OCCO2,18,64*,3,-11,1
CC(=O)c1ccc(N(C(=O)Cc2cccs2)C(C(=O)NC2CCCCC2)c2cccs2)cc1 (configuration not stated),67*,47,·,·,·
COc1ccc(C2C(C#N)=C(C)NC3=C2C(=O)c2ccccc23)cc1 (configuration not stated),49*,-8,0,-6,0
COc1ccccc1Nc1nc(NCc2ccco2)c2ccccc2n1,12,-14,·,-1,·
Cc1cc2ncn(CCC(=O)N3CCc4ccccc4C3)c2cc1C,7,7,·,·,·
C[C@@H](Cn1nnn(-c2ccccc2)c1=O)NC(=O)c1n[nH]c(=O)c2ccccc12,10,1,·,·,·
O=C(O)CSc1cc(C(=O)c2ccccc2O)cn2c(=O)c3c(-c4ccccc4)csc3nc12,8,61*,-3,-29,-1
Oc1ccc(-c2csc(Nc3ncccn3)n2)c(O)c1,10,-15,2,-7,0
CCOC(=O)c1c(-c2ccccc2)oc2ccc(OCC(=O)O)cc12,11,68*,·,2,·
COc1ccc(NC(=O)/C=C/C(=O)O)c(OC)c1,3,75*,·,3,·
CCCc1cc(-c2n[nH]c(=S)n2CC)cs1,17,34,-1,5,0
Cc1cc(I)ccc1NC(=O)CN1CCCCC1,10,-22,·,·,·
Cc1ccc(S(=O)(=O)N2CCC(C(=O)Nc3nnc(-c4ccco4)s3)CC2)cc1,46*!,-3,2,0,0
SMILES,EP2 antag,EP2 mod,ABCG2 block,RBBP9 inhibitor,ABCB1 block
COc1ccc(CN2C[C@@H]3CCCN3C[C@@H]2Cc2ccccc2)cc1CO,7,-23,·,·,·
NC(=O)NC(=O)CSc1nc2sc(-c3ccccc3)cc2c(=O)n1-c1ccccc1,3,64*,3,-12,2
N#C/C(=C\c1ccc(Cl)cc1)c1nc(-c2ccco2)cs1,1,38,-12,-9,-2
[O-][n+]1onc2c1CCc1c-2nc(-c2ccccc2)n1OCc1ccccc1,20,5,0,-12,0
COCCNc1cc(C)nc2cc(-c3ccc(C)cc3)nn12,9,62*,19,-8,-1
Cc1c(C=O)c(C=O)c(C)n1Cc1ccccc1,16,11,10,5,0
COC(=O)c1ccc(C2C(C(=O)OC(C)C)=C(N)OC3=C2C(=O)CC(C)(C)C3)cc1 (configuration not stated),3,65*,·,·,·
CC1(C)Cc2nc3sc4c(SCC(=O)NCc5ccccc5)ncnc4c3cc2CO1,24,63*,1,-5,1
O=C1C=C(N2CCN(c3ccccn3)CC2)C(=O)c2c(O)ccc(O)c21,66*,-9,·,·,·
CCn1c(=O)c(C(=O)NCc2ccc(OC)cc2)c(O)c2ccccc21,-1,62*,3,-9,0
COc1ccc2cc(CN(Cc3ccccc3)Cc3nnnn3C3CCCCC3)c(=O)[nH]c2c1,6,75*,·,·,·
Cn1c(=O)[nH]c(=O)c2c1nc(NC1CCCCC1)n2Cc1ccccc1,9,61*,3,2,0
Cn1c(=O)c2c(ncn2CN2CCN(Cn3cnc4c3c(=O)n(C)c(=O)n4C)CC2)n(C)c1=O,46*,6,·,·,·
CC1=N[C@@](C)(COC(=O)[C@]2(C)N[C@](C)(CO)CO2)COC1=O,48*,32,·,·,·
CC1(C)Cc2ccccc2-c2nc3n(c(=O)c21)CCCS3,8,64*,1,-1,0
CCN(Cc1ccccc1)C(c1ccccn1)c1nnnn1C1CCCCC1 (configuration not stated),11,64*!,10,4,2
COc1ccc(NC(=O)CSc2nnc(-c3ccc(O)cc3)n2C)cc1,12,-8,·,·,·
O=C(CN1C(=O)c2ccccc2C1=O)[C@@H](O)CN1C(=O)c2ccccc2C1=O,46*,18,·,·,·
c1ccc(-c2nnc(SCc3cccnc3)o2)cc1,13,-3,·,·,·
COCCn1c(N2CCN(c3cccc(Cl)c3)CC2)nc2c1c(=O)n(C)c(=O)n2C,7,5,·,·,·
COc1cc(/C=N\Nc2nc3ccccc3[nH]2)cc(OC)c1OC,17,-75,2,6,0
Cc1ccc2cc(CN(Cc3ccco3)Cc3nnnn3C3CCCCC3)c(=O)[nH]c2c1C,9,70*,·,·,·
Cc1ccc2cc(CN(CC3CCCO3)C(=O)Nc3ccccc3Cl)c(=O)[nH]c2c1C (configuration not stated),8,16,·,·,·
COc1ccc(-n2c(C)cc(C3=NNC(=NC4CC4)SC3)c2C)cc1,8,-14,5,0,1
Cc1cccc(Nc2nc(N)c([N+](=O)[O-])c(N3CCC(C)CC3)n2)c1,18,48,0,-6,0
Cc1ccccc1CN(C)CC(=O)Nc1ccccc1-c1ccccc1,8,53,6,2,1
CCOC(=O)Cn1c(C(F)(F)F)nc2nc(Cl)c(Cl)nc21,40*,-33,·,·,·
CC(=O)[C@]1(O)CC[C@@H]2[C@H]3C[C@@H](C)C4=CC(=O)CC[C@@]4(C)[C@@H]3[C@@H](O)C[C@]21C,50*,4,·,·,·
COc1ccc(-c2cc(=O)c3ccccc3[nH]2)cc1,17,-12,11,-5,0
